One block for each compound: values may come before it.
How the values were obtained:
[1] = target: T1, Acyl-CoA:cholesterol acyltransferase (Oryctolagus cuniculus) (UniProt Q95214); test: In vitro inhibitory activity against Acyl coenzyme A:cholesterol acyltransferase at a concentration of 5 ug/mL
T1 sequence (whole entry): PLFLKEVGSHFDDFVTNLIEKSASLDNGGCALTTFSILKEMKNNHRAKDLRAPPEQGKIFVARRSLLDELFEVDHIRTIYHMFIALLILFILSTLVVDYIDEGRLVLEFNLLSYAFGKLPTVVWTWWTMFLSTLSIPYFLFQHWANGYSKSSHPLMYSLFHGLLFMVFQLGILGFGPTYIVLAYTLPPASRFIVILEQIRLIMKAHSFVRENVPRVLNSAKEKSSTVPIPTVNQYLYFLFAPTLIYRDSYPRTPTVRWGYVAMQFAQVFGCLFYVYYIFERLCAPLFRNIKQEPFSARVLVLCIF

[2] = target: T2, Acyl-CoA:cholesterol acyltransferase (Oryctolagus cuniculus, UniProt Q95214); test: In vitro inhibitory activity against Acyl coenzyme A:cholesterol acyltransferase
T2 sequence (Q95214 whole entry): T1 sequence (whole entry)
Procedure, shortened: (§1)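 Cellular assay: Fu5AH cells cultured with [³H]cholesterol-labeled hyperlipemic plasma lipoproteins; inhibition of [³H]cholesteryl ester synthesis and accumulation measured; IC50 given in μg/mL.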

[3] = target: T2, Acyl-CoA:cholesterol acyltransferase; test: In vitro inhibitory activity against Acyl coenzyme A:cholesterol acyltransferase; a = inactive; procedure, shortened: as §1
Oryctolagus cuniculus [4] = test: Tested in vivo for plasma cholesterol levels in Netherland Dwarf rabbit; type: functional, organism-based
Procedure, shortened: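 Netherland Dwarf rabbits fed cholesterol-containing atherogenic diet, with test agent at 50 mg/kg; plasma total cholesterol in mg/dL measured, alongside aortic lesion surface involvement; means ±SEM of 8 animals per group.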

[5] = system: Sterol O-acyltransferase 1 (Rattus norvegicus); test: Reduction of ACAT activity after treatment was measured in rat liver
Rattus norvegicus [6] = test: Tested for plasma cholesterol levels against rat after 6.0 hours of oral administration.; type: functional, organism-based
Procedure, shortened: (§2)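 Male Sprague-Dawley rats (4 per group) intubated orally with 0.6 mL suspension of 1 μCi [4-14C]cholesterol (53 Ci/Mol), corn oil, ethanol, DMSO and 1 mg cholesterol, with or without test agent at 30 mg/kg. Two rats per group bled by cardiac puncture at 2.5 and 6 h; plasma [14C]cholesterol measured as dpm/mL; mean of two animals.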

Oryctolagus cuniculus [7] = test: Tested in vivo for atheromatous lesion development in Netherland Dwarf rabbit; type: functional
Procedure, shortened: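 Netherland Dwarf rabbits on cholesterol-containing atherogenic diet, dosed at 50 mg/kg; aortic lesion formation scored as % surface involvement, with plasma total cholesterol (mg/dL); means (±SEM) of 8 animals per group.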

Rattus norvegicus [8] = test: Tested for plasma cholesterol levels against rat after 2.5 hours of oral administration.; type: functional, organism-based; procedure, shortened: as §2
[9] = target: T3, Sterol O-acyltransferase 1 (Rattus norvegicus) (UniProt O70536); test: ACAT inhibitory activity was measured in rat liver after administration of 30 mg/Kg; type: functional, organism-based
T3 sequence (whole entry): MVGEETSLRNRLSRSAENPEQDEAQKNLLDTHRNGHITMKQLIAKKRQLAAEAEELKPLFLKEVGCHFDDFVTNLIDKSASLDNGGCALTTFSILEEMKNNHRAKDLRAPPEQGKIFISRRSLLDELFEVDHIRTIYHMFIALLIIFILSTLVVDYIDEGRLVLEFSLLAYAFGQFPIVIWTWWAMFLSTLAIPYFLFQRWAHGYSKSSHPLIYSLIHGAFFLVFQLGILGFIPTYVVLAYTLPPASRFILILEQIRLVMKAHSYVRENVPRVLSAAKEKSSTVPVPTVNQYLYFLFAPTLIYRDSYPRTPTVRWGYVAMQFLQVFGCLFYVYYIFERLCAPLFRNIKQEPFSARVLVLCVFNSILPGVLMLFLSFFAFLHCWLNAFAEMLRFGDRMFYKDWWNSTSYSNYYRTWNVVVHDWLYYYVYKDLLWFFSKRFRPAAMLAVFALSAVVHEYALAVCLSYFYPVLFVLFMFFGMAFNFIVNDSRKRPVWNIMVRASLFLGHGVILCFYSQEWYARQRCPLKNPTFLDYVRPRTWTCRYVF
Procedure, shortened: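 Male Sprague-Dawley rats (435-460 g) fed Purina chow with compound in diet (calculated 30 mg kg⁻¹ day⁻¹) for 8 days; liver minces incubated in vitro with [1-14C]oleate for 90 min; ACAT activity read as cholesteryl [14C]oleate formed, dpm/100 mg wet weight; means of 2 animals per group.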

[10] = target: T1, Acyl-CoA:cholesterol acyltransferase (Oryctolagus cuniculus); test: Arterial Acyl coenzyme A:cholesterol acyltransferase activity was measured in vitro in rabbit aorta after administration of 50 mg/Kg; type: functional, organism-based
Procedure, shortened: (§3)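 Rabbits given 10-day cholesterol feeding to raise arterial ACAT, then dosed orally at 50 mg kg⁻¹ day⁻¹ for 6 days; aortas excised, incubated in vitro with [1-14C]oleate for 3 h; ACAT activity as cholesteryl [14C]oleate formed, dpm/100 mg wet weight aorta; means of 2 animals per group.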

[11] = target: T1, Acyl-CoA:cholesterol acyltransferase (Oryctolagus cuniculus); test: Reduction of ACAT activity after treatment was measured in rabbit aorta; type: functional, tissue-based; procedure, shortened: as §3

- inhibition [1]: 5%
Structure (SMILES): COc1c2occc2c(OC)c2c(=O)cc(CN3CCN(CCN4CCN(Cc5cc(=O)c6c(OC)c7ccoc7c(OC)c6o5)CC4)CC3)oc12

- IC50 [2]: < 13.4 µM
Structure (SMILES): COc1c2occ(F)c2c(OC)c2c(=O)cc(CN3CCC(CCC4CCN(Cc5cc(=O)c6c(OC)c7c(F)coc7c(OC)c6o5)CC4)CC3)oc12

- inhibition [1]: 7%
Structure (SMILES): COc1c2occc2c(OC)c2c(=O)cc(CN3CCN(CC(O)CN4CCN(Cc5cc(=O)c6c(OC)c7ccoc7c(OC)c6o5)CC4)CC3)oc12

- inhibition [1]: 0%
Structure (SMILES): COc1c2occc2c(OC)c2c(=O)cc(CN3CCC(C4CCN(Cc5cc(=O)c6c(OC)c7ccoc7c(OC)c6o5)CC4)CC3)oc12

- IC50 [3]: Not Active
Structure (SMILES): COc1c2occc2c(O)c2c(=O)cc(CN3CCC(CCC4CCN(Cc5cc(=O)c6c(O)c7ccoc7c(OC)c6o5)CC4)CC3)oc12

- IC50 [2]: 4.19 µM
Structure (SMILES): COc1c2c(c(OC)c3c(=O)cc(CN4CCC(CCC5CCN(Cc6cc(=O)c7c(OC)c8c(c(OC)c7o6)OCC8)CC5)CC4)oc13)CCO2

Structure (SMILES): COc1c2occc2c(OC)c2c(=O)cc(CN3CCC(CCC4CCN(Cc5cc(=O)c6c(OC)c7ccoc7c(OC)c6o5)CC4)CC3)oc12
- Plasma total cholesterol (Oryctolagus cuniculus [4]): 271 mg/dL
- Reduction [5]: 62%
- Plasma [14C] cholesterol (Rattus norvegicus [6]): 3880 dpm/mL
- Surface involvement (Oryctolagus cuniculus [7]): <10%
- IC50 [2]: 1.12 µM
- Plasma [14C] cholesterol (Rattus norvegicus [8]): 818 dpm/mL
- ACAT activity (dpm/100 mg wet wt) [9]: 535
- ACAT activity (dpm/100 mg wet wt) [10]: 305
- Reduction [11]: 42%

- IC50 [2]: 5.78 µM
Structure (SMILES): COc1c2occc2c(OC)c2c(=O)cc(CN3CCC(CCCC4CCN(Cc5cc(=O)c6c(OC)c7ccoc7c(OC)c6o5)CC4)CC3)oc12

— ChEMBL document CHEMBL1124972, “Antiatherosclerotic agents. A structurally novel bivalent inhibitor of acylCoA:cholesterol O-acyltransferase with systemic activity” (J Med Chem, 1990)
